One assay concerns dengue virus type 4. In words: Activity of dengue virus 4 recombinant NS3 protease expressed in Escherichia coli C41(DE3) by fluorogenic assay. In a few lines:
(§1)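 NS2B(H)-NS3pro from inclusion bodies, Ni-chelate and gel filtration purified under 8 M urea, refolded by dialysis. Internally quenched Abz–RRRR-XXXX–nY–NH2 peptides, 1–100 µM (12 points), enzyme 150–200 nM, 50 mM Tris–HCl pH 9.0, 20% glycerol, 37 °C. Cleavage read as fluorescence, ex 320/em 420 nm. Initial rates fitted to give Km and kcat, averaged over ≥3 independent measurements.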

For another assay, the system named is dengue virus type 3. The experiment in a line: Activity of dengue virus 3 recombinant NS3 protease expressed in Escherichia coli C41(DE3) by fluorogenic assay. In a few lines:
as §1

Another assay has as its system dengue virus type 2. In words: Activity of dengue virus 2 recombinant NS3 protease expressed in Escherichia coli C41(DE3) by fluorogenic assay. Summed up:
as §1

A further assay has as its system dengue virus type 1. The experiment in a line: Activity of dengue virus 1 recombinant NS3 protease expressed in Escherichia coli C41(DE3) by fluorogenic assay. In a few lines:
as §1

The source of these data is ChEMBL document CHEMBL1152244, “Proteochemometrics analysis of substrate interactions with dengue virus NS3 proteases” (Bioorg Med Chem, 2008).

Molecules are shown by their SMILES. Non-standard residues stand in square brackets, D forms with d. Residues, ends and D or L forms follow the SMILES beside them. Tyr(3-NO2) = N[C@@H](Cc1ccc(O)c([N+](=O)[O-])c1)C(=O)O; 2Abz = Nc1ccccc1C(=O)O

Usually Km stands for the concentration of substrate that gives half-maximal velocity. As usually defined, the kcat is the number of substrate molecules converted per active site and unit of time at saturation.

For `NC(=O)[C@H](Cc1ccc(O)c([N+](=O)[O-])c1)NC(=O)[C@@H]1CCCN1C(=O)[C@@H]1CCCN1C(=O)CNC(=O)c1ccccc1N` (H-[2Abz]GPP[Tyr(3-NO2)]-NH2), the Km was 8.15 µM in the assay on dengue virus type 4, 18.7 µM in the assay with dengue virus type 3, 5.15 µM with dengue virus type 2 and 16.9 µM in the assay with dengue virus type 1. Further, the kcat was 1.32 min⁻¹ in the assay with dengue virus type 4, 0.44 min⁻¹ with dengue virus type 3, 0.17 min⁻¹ in the assay on dengue virus type 2 and 1.2 min⁻¹ in the assay with dengue virus type 1.
With `CC(C)[C@H](NC(=O)[C@@H](NC(=O)CNC(=O)c1ccccc1N)[C@@H](C)O)C(=O)N[C@@H](CC(N)=O)C(=O)N[C@@H](Cc1ccc(O)c([N+](=O)[O-])c1)C(N)=O` (H-[2Abz]GTVN[Tyr(3-NO2)]-NH2), the Km in the assay with dengue virus type 4 came to 11.8 µM; with dengue virus type 3, 12.6 µM; in the assay on dengue virus type 2, 6.5 µM; with dengue virus type 1 it was 10.5 µM. The kcat is 4.41 min⁻¹ in the assay on dengue virus type 4, 0.58 min⁻¹ in the assay with dengue virus type 3, 0.33 min⁻¹ in the assay with dengue virus type 2 and 1.16 min⁻¹ with dengue virus type 1.
Regarding `CSCC[C@H](NC(=O)[C@H](C)NC(=O)[C@H](C)NC(=O)[C@H](CO)NC(=O)c1ccccc1N)C(=O)N[C@@H](Cc1ccc(O)c([N+](=O)[O-])c1)C(N)=O` (H-[2Abz]SAAM[Tyr(3-NO2)]-NH2), the Km with dengue virus type 4 stood at 14.3 µM; with dengue virus type 3 it was 13.8 µM; with dengue virus type 2, 3.33 µM; in the assay with dengue virus type 1, 16.3 µM. The kcat in the assay on dengue virus type 4 was 13.2 min⁻¹; in the assay with dengue virus type 3, 1.8 min⁻¹; with dengue virus type 2, 1.56 min⁻¹; with dengue virus type 1 it was 9.18 min⁻¹.
In the case of `NC(=O)[C@H](Cc1ccc(O)c([N+](=O)[O-])c1)NC(=O)[C@H](Cc1cnc[nH]1)NC(=O)[C@H](CS)NC(=O)CNC(=O)[C@H](CC(=O)O)NC(=O)c1ccccc1N` (H-[2Abz]DGCH[Tyr(3-NO2)]-NH2), the Km came out at 9.05 µM in the assay on dengue virus type 4, 20.8 µM in the assay with dengue virus type 3, 7.02 µM with dengue virus type 2 and 22.9 µM with dengue virus type 1. Also, the kcat in the assay with dengue virus type 4 amounted to 0.47 min⁻¹; in the assay on dengue virus type 3, 0.17 min⁻¹; with dengue virus type 2 it was 0.09 min⁻¹; with dengue virus type 1, 0.77 min⁻¹.
For the molecule `C[C@H](NC(=O)c1ccccc1N)C(=O)NCC(=O)N1CCC[C@H]1C(=O)N[C@@H](CC(N)=O)C(=O)N[C@@H](Cc1ccc(O)c([N+](=O)[O-])c1)C(N)=O` (H-[2Abz]AGPN[Tyr(3-NO2)]-NH2), the Km in the assay with dengue virus type 4 stood at 19.2 µM; in the assay on dengue virus type 3 it was 10.8 µM; in the assay with dengue virus type 2, 4.18 µM; in the assay with dengue virus type 1 it was 12.6 µM. Further, the kcat with dengue virus type 4 amounted to 4.47 min⁻¹; with dengue virus type 3, 0.62 min⁻¹; in the assay with dengue virus type 2 it was 0.41 min⁻¹; with dengue virus type 1, 1.54 min⁻¹.
